Results taken from ChEMBL document CHEMBL1151701, “Discovery of new pyridoacridine alkaloids from Lissoclinum cf. badium that inhibit the ubiquitin ligase activity of Hdm2 and stabilize p53” (Bioorg Med Chem, 2008).
Active and inactive are the calls of the source. The calls are words filed in the database; no cut-off is given here.

How the values were obtained:
[1] = target: T1, E3 ubiquitin-protein ligase Mdm2 (Homo sapiens, UniProt Q00987); experiment: Inhibition of GST fused human Hdm2 in human RPE cells at 1 to 10 uM after 8 hrs by immunoblotting; assay type: cell-based
How it was run: (§1)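 Tert-immortalized human retinal pigment epithelial (RPE) cells exposed to compound (1–10 µM) or 50 µM ALLN for 8 h. Cells lysed in RIPA buffer, post-nuclear supernatants resolved by SDS-PAGE, then immunoblotted for p53, Hdm2 and β-actin as loading control.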
Target sequence in this assay (Q00987 whole entry, looked up, the tested form may be a part): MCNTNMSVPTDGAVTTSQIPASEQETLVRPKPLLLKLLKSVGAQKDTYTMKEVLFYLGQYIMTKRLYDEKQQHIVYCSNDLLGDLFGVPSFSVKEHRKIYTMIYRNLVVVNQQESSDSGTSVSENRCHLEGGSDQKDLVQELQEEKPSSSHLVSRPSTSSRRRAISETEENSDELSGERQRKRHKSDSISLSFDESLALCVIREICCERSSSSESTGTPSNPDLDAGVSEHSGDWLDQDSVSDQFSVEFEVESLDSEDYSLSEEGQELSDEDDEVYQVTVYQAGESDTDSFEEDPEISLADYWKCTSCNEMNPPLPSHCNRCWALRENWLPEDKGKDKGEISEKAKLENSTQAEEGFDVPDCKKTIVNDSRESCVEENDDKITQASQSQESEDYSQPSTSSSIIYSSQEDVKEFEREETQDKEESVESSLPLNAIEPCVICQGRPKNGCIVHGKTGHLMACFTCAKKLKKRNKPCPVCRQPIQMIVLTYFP

[2] = target: T1, E3 ubiquitin-protein ligase Mdm2; experiment: Inhibition of GST fused human Hdm2 in human RPE cells assessed as increase in p53 level at 1 to 10 uM after 8 hrs by immunoblotting; assay type: cell-based; how it was run: as §1
Target sequence in this assay (Q00987 whole entry, looked up, the tested form may be a part): as above

[3] = target: T1, E3 ubiquitin-protein ligase Mdm2; experiment: Inhibition of GST fused human Hdm2 assessed as polyubiquitylation by electrochemiluminescence assay
How it was run: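 Cell-free ubiquitylation. Lysate GST-Hdm2 captured on glutathione-coated wells for 1 h at RT. E1/UbcH5B were pre-charged with ubiquitin, ATP and DTT in PBS for 30 min, then added with sample for 30 min at RT. Read-out was ruthenium anti-polyubiquitin electrochemiluminescence, normalised between no-inhibitor (0%) and EDTA (100%). Tested at 100–0.02 µg/mL in quadruplicate.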
Target sequence in this assay (Q00987 whole entry, the tested form may be a part): as the sequence (Q00987 whole entry, looked up, the tested form may be a part) above

[4] = target: T1, E3 ubiquitin-protein ligase Mdm2; experiment: Inhibition of GST fused human Hdm2 in human RPE cells after 8 hrs by immunoblotting; assay type: cell-based; how it was run: as §1
Target sequence in this assay (Q00987 whole entry, looked up, the tested form may be a part): as above

[5] = target: T1, E3 ubiquitin-protein ligase Mdm2; experiment: Inhibition of GST fused human Hdm2 in human RPE cells assessed as increase in p53 level at 10 uM after 8 hrs by immunoblotting
Target sequence in this assay (Q00987 whole entry, looked up, the tested form may be a part): as above

[6] = target: T1, E3 ubiquitin-protein ligase Mdm2; experiment: Inhibition of GST fused human Hdm2 in human RPE cells at 10 uM after 8 hrs by immunoblotting
Target sequence in this assay (Q00987 whole entry, looked up, the tested form may be a part): as above

[7] = target: T1, E3 ubiquitin-protein ligase Mdm2; experiment: Inhibition of GST fused human Hdm2 expressed in p53 and mdm2-deficient mouse embryo fibroblasts under control of p53-independent promotor at 10 uM after 8 hrs by immunoblotting
How it was run: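 p53−/−mdm2−/− mouse embryo fibroblasts transiently transfected with Hdm2 plasmid under a CMV promoter. 48 h later they were treated with 10 µM compound for 8 h, and Hdm2 and β-actin were measured by immunoblotting.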
Target sequence in this assay (Q00987 whole entry, looked up, the tested form may be a part): as above

[8] = target: T1, E3 ubiquitin-protein ligase Mdm2; experiment: Inhibition of GST fused human Hdm2 in human RPE cells assessed as increase in p53 level after 8 hrs by immunoblotting; assay type: cell-based; how it was run: as §1
[9] = target: T1, E3 ubiquitin-protein ligase Mdm2; experiment: Inhibition of GST fused human Hdm2 in human RPE cells assessed as increase in p53 level at 1 uM after 8 hrs by immunoblotting; assay type: cell-based; how it was run: as §1
[10] = Cytotoxicity against human RPE cells assessed as increase in p53 level at 10 uM after 8 hrs by immunoblotting; assay type: cell-based; how it was run: as §1
[11] = Cytotoxicity against human RPE cells at 10 uM; assay type: cell-based; how it was run: as §1
A9 = experiment: Cytotoxicity against p53-deficient mouse A9 cells at 5 to 20 uM after 20 hrs by trypan blue exclusion assay; assay type: cell-based; settings: a9, 20 h
How it was run: (§2)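 p53-deficient (A9) and wild-type p53 (C8) mouse embryo fibroblasts treated 20 h with compound at 5–20 µM. Cell death by trypan blue exclusion. Mean and standard deviation of three independent experiments.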

[12] = Cytotoxicity against human RPE cells transformed with adenovirus E1A at 3 to 25 uM after 17 hrs by trypan blue exclusion assay; assay type: cell-based
How it was run: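 Parental RPE and adenovirus E1A-transformed RPE cells incubated 17 h with compound (3–25 µM) or 1 µg/ml adriamycin. Cell death scored by trypan blue exclusion. Mean and standard deviation of three independent experiments.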

[13] = Cytotoxicity against wild type p53-proficient mouse C8 cells at 5 to 20 uM after 20 hrs by trypan blue exclusion assay; assay type: cell-based; settings: c8, 20 h; how it was run: as §2
[14] = target: T1, E3 ubiquitin-protein ligase Mdm2; experiment: Inhibition of GST fused human Hdm2 in human HCT 116 cells expressing wild type p53 assessed as prevention of N-acetyl-leucyl-leucyl-norleucinal-induced accumulation of ubiquitylated p53 accumulation; assay type: cell-based
[15] = target: T1, E3 ubiquitin-protein ligase Mdm2; experiment: Inhibition of Hdm2-mediated p53 degradation in human U2-OS cells co-transfected with p53-Hdm2 after 8 hrs by immunoblotting; assay type: cell-based; settings: U2OS
U2OS = experiment: Induction of apoptosis in human U2OS cells assessed as activation of p53-dependent transactivation by luciferase reporter gene assay at 1 to 10 uM after 22 hrs; assay type: functional, cell-based
How it was run: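 U2OS-pG13 p53-reporter cells incubated 22 h with compound (1–10 µM) or 1 µg/ml adriamycin. Cells lysed in reporter lysis buffer and spun at 14,000 g for 20 min; luciferase activity of supernatant read as RLU. Mean and standard deviation of three independent experiments.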

HCT-116 [16] = experiment: Cytotoxicity against p53-proficient human HCT 116 cells at 5 to 20 uM after 20 hrs by trypan blue exclusion assay; assay type: functional, cell-based
HCT-116 [17] = experiment: Cytotoxicity against p53-deficient human HCT 116 cells at 5 to 20 uM after 20 hrs by trypan blue exclusion assay; assay type: functional, cell-based
[18] = target: T1, E3 ubiquitin-protein ligase Mdm2; experiment: Inhibition of Hdm2-mediated p53 degradation in human U2OS cells co-transfected with p53-Hdm2 at 50 uM after 8 hrs by immunoblotting; assay type: cell-based

Row | Compound | Activity [1] | Activity [2] | IC50 [3] [µM] | Activity [4] | Activity [5] | Activity [6] | Activity [7] | Activity [8] | further results
1 | COc1c(C)c(CCN(C)C)c2c(c1OC)SSSSS2 | inactive | inactive | 121 | – | – | – | – | – | –
2 | CSC1=C(CCN)c2nc3ccccc3c3ccnc(c23)C1=O [DIPLAMINE B] | – | – | 101 | Dose-dependent effect | Active | Active | Active | Dose-dependent effect | –
3 | COc1cc(CCN(C)C)c2c(c1O)SSSSS2 [ISOLISSOCLINOTOXIN B] | – | – | 58.6 | – | – | – | – | – | Activity [9]: inactive; Activity [10]: Active; Activity [11]: Toxic
4 | NCCc1c2c(c3nccc4c3c1Nc1ccccc1-4)OCS2 [LISSOCLINIDINE B] | – | – | – | Dose-dependent effect | Active | Active | Active | Dose-dependent effect | Activity (A9): Not Active; Activity [12]: Dose-dependent effect; Activity [13]: Active; Activity [14]: Active; Activity [15]: Dose-dependent effect; Activity (U2OS): Dose-dependent effect; Activity (HCT-116 [16]): Active; Activity (HCT-116 [17]): inactive; Activity [18]: inactive
5 | COc1cc(CCN)c2c(c1OC)SSSSS2 [VARACIN] | inactive | inactive | > 295 | – | – | – | – | – | –
